Consider three molecules from paper PMC3248652 (International Journal of Biological Sciences, 2011).

For data set [1] the following is noted: ref [22]; cited from earlier work.
The test system of another data set is glioma cell invasion. The settings on record: ref [6]; cited from earlier work.
The next data set relates to breast carcinoma. The settings on record: ref [20]; cited from earlier work.
The subject of data set [2] is ERK activation (activated human T cells). Briefly: CXCL12-induced ERK phosphorylation. The class given is cell-based. The essentials:
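About 10 million activated T cells per 0.5 ml per treatment, pretreated with test compound (20µM) for 30 min at 37°C. CXCL12 was then added to 10nM final. Cells were washed, harvested and lysed in RIPA buffer with protease and phosphatase inhibitors at 1, 3 and 10 min. Protein was measured by Bradford. 30μg lysate was run on 4-20% SDS-PAGE, blotted to nitrocellulose, and phospho-ERK detected by ECL.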

In another data set the test system is pancreatic carcinoma. The settings on record: ref [21]; cited from earlier work.
Data set [3] has as its system CXCR4. The settings on record: ref [15]; cited from earlier work.
Data set [4] has as its system CXCR4 mediated HIV viral entry. The settings on record: ref [19]; cited from earlier work.
In another data set the test system is GHS-R. As to conditions: cited from earlier work.
In data set [5] the test system is CXCR4. Put plainly: CXCR4 binding and activity, overall statement. It is filed as cell-based, human. The settings on record: T cells and PBMCs; summary statement.
Another data set concerns HIV1-IIIB (CXCR4 tropic). Put plainly: HIV1-IIIB propagation in activated PBMCs. As to conditions: activated human PBMCs. It is filed as cell-based, HIV-1. The essentials: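 PBMCs were activated 3 days with PHA 5μg/ml and IL-2 10 units/ml, then washed into cRPMI at 10^6/ml. Cells were pretreated 30 min at 37°C with the test compound and infected with HIV1-IIIB (10ng/ml p24) for 3 h. Cells were washed, replated at 500,000/ml in triplicate, and compound re-added. Supernatant p24 was measured by ELISA on days 3, 6 and 9 and expressed as % of virus-only control. Three donors were used.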

For data set [6], the system named is CXCR4 (GHOST-CXCR4 cells). Briefly: Fluorokine. It is filed as binding.
The test system of data set [7] is CXCR4 (primary human T cells). Briefly: CXCL12-induced T cell Transwell chemotaxis. It is filed as cell-based. As to conditions: CXCL12 10nM, 5 h 37°C, mean ±SEM of three experiments.
The test system of a further data set is obese mice. The settings on record: ref [24], cited from earlier work.
Data set [8] concerns CXCR4 (primary human T cells). Put plainly: CXCL12-induced intracellular calcium mobilization in primary human T cells. The settings on record: Fura-2AM, CXCL12 10nM. It is filed as cell-based. The essentials:
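Human T cells were enriched from Ficoll-isolated PBMCs on T-cell enrichment columns, loaded with Fura-2-AM, and washed. They were then pretreated 20 min with the test compound at various concentrations. CXCL12 was added to 10nM final. Ca++ release was monitored in a luminescence spectrometer (ex 340 and 380 nm, em 510 nm) and expressed as the 340/380 ratio. At least three experiments were run.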
For orientation: A change in cytosolic calcium serves as a functional read-out for many receptors and channels.

Setting [9] is: obese mice, repeated administration.

Entries after “also recorded” stand apart in the source; their conditions may differ. Like-named read-outs stand apart in the source and are kept apart here. Non-standard residues stand in square brackets, D forms with d.

Turning to `c1cc(CN2CCCNCCNCCCNCC2)ccc1CN1CCCNCCNCCCNCC1` [AMD3100], the “effect on allergy and collagen induced arthritis” value in data set [1] was “decreases allergy and collagen induced arthritis”. The “effect on glioma cell invasion” value with glioma cell invasion is reported as “blocks glioma cell invasion”. For the same molecule, the “effect on metastasis of breast carcinoma” value with breast carcinoma is recorded as “blocks”. Besides, the “block of ERK activation after CXCL12 treatment” value in [2] (activated human T cells, 10^-6M AMD3100, data not shown) is listed as 80%. Also, the “effect on metastasis of pancreatic carcinoma” value in the data set on pancreatic carcinoma is reported as “blocks”. For the same molecule, the CXCR4 blocking result with CXCR4 [3] was “potent CXCR4 [15] blocking agent”. In data set [4], the “effect on CXCR4 mediated HIV viral entry” value was “block CXCR4 mediated HIV viral entry”.

For H-H[dW]AW[dF]K-NH2 [GHRP-6], in the data set with GHS-R (ref [9]), the “activity at GHS-R” value was “GHS-R agonist”.

With H-H[dW][dK]W[dF]K-NH2 [DLS], the “effect on CXCL12 binding and activity through CXCR4” value in the data set with CXCR4 [5] is “block CXCL12 binding and activity through CXCR4; also recorded: modestly inhibit the binding and activity of CXCR4 receptor in human T cells”. Also, the “activity at GHS-R” value in the data set on GHS-R (ref [8], [9]) was “selective GHS-R antagonist”. Moreover, the “effect on ERK activation in response to CXCL12” value in [2] (DLS 20μM, 30 min 37°C, CXCL12 10nM, Western blot) was “very modestly blocks ERK activation”. In addition, the “effect on CXCR4-mediated HIV-1 entry and propagation” value in the data set on HIV1-IIIB (CXCR4 tropic) was “partially blocks CXCR4-mediated HIV-1 entry and propagation”. Moreover, the “effect on chemokine ligand binding” value in data set [6] (1/4/16 μg DLS, 30 min 37°C, flow cytometry MFI) is recorded as “blocks chemokine ligand binding to receptor-positive cells”. Also, the “amount required for the observed inhibition of CXCL12 binding” value in data set [6] (GHOST-CXCR4 cells, flow cytometry, AMD3100 data not shown) was “microgram quantities”. Besides, in data set [7], the “effect on CXCL12-induced T cell migration” value is “marked dose dependent inhibition; also recorded: inhibits CXCL12 induced activated T cell chemotaxis”. In the data set on obese mice (setting [9]), the body weight result is “reduce body weight in obese mice”; the “glycemic control and insulin resistance” value is “improve their glycemic control and insulin resistance”. Moreover, in the data set on obese mice (obese mice), the muscle mass result is “without affecting the muscle mass” and the “size of abdominal fat pads” value is “reduced the size of abdominal fat pads”. The adverse side effects result with obese mice (rodent models) was “without any adverse side effects”. In addition, the “effect on CXCL12-induced calcium flux” value in [8] is “markedly inhibited in a dose dependent fashion; also recorded: partially inhibits CXCL12-induced Ca++ release; also recorded: modest inhibition of calcium mobilization”.
